Reference: ChEMBL document CHEMBL1126828, “Structure-activity relationships of trans-3,4-dimethyl-4-(3-hydroxyphenyl)piperidine antagonists for mu- and kappa-opioid receptors” (J Med Chem, 1993)
Activity calls are given as the source filed them. No cut-off for these calls is given here.

Assays:
[1] = biological target: Kappa-type opioid receptor (Rattus norvegicus) (UniProt P34975); experiment: Tested for the antagonism of kappa opioid receptor diuresis at a dose of 0.08 mg/kg subcutaneously; type: functional, organism-based; parameters: dose 0.08 mg/kg
Sequence of Kappa-type opioid receptor (Rattus norvegicus) (P34975 whole entry): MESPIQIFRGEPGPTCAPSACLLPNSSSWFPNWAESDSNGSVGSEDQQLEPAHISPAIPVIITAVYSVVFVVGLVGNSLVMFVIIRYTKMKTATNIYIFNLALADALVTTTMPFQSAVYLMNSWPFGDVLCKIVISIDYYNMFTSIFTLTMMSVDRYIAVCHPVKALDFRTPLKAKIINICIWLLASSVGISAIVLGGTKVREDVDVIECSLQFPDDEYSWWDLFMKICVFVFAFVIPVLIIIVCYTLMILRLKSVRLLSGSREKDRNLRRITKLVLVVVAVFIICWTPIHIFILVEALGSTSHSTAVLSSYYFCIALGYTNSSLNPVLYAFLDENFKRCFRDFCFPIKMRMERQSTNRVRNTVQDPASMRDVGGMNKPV
How it was run: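 Male Long-Evans hooded rats (350-500 g), bremazocine HCl 0.08 mg/kg sc to induce diuresis, test antagonist sc at once on opposite side; metabolism cages, urine volume at 2 and 5 h. Three rats per dose, doses varied 2-fold; AD50 = dose halving 5-h urination.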

[2] = biological target: T1, Mu-type opioid receptor (Rattus norvegicus, UniProt P33535); experiment: Binding affinity towards mu opioid receptor by displacement of [3H]NAL from rat brain homogenates; type: tissue-based
T1 sequence (P33535 whole entry): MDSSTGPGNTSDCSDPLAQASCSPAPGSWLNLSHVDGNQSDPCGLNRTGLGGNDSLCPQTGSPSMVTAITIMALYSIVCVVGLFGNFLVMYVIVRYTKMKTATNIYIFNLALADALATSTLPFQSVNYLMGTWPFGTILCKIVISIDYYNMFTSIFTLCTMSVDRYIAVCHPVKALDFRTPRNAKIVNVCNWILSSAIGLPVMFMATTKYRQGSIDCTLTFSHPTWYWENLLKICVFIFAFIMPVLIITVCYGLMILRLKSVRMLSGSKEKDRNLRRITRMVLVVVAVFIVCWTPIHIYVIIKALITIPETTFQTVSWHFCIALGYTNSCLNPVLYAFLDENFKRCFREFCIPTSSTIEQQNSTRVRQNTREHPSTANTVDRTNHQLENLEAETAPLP

[3] = biological target: Kappa-type opioid receptor (Mus musculus) (UniProt P33534); experiment: Antagonism of opioid analgesia using a mouse writhing model to block U-50,488 ([…]) induced kappa-opioid receptor subcutaneously; type: functional, organism-based
Sequence of Kappa-type opioid receptor (Mus musculus) (P33534 whole entry): as the sequence (P34975 whole entry) above, with E11D, A17S, P51S, V308A counted along it

[4] = biological target: T2, Kappa-type opioid receptor (Cavia porcellus, UniProt P41144); experiment: Binding affinity towards kappa-opioid receptor by displacement of [3H]-EKC at from guinea pig cortical tissue
T2 sequence (P41144 whole entry): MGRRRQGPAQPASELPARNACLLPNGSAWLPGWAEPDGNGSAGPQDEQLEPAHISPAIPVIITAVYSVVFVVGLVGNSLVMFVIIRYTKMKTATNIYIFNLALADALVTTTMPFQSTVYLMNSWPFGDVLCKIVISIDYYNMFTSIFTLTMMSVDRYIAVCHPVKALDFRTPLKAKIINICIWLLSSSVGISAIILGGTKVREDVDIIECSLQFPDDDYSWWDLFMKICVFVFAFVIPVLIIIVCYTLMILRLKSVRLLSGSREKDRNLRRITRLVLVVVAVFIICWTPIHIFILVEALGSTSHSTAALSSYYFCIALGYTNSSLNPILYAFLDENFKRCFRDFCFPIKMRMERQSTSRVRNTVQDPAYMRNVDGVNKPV

[5] = biological target: Mu-type opioid receptor (Mus musculus) (UniProt P42866); experiment: Antagonism of opioid analgesia using a mouse writhing model to block morphine ([…]) induced mu-opioid receptor (subcutaneously dosed); type: functional, organism-based
Sequence of Mu-type opioid receptor (Mus musculus) (P42866 whole entry): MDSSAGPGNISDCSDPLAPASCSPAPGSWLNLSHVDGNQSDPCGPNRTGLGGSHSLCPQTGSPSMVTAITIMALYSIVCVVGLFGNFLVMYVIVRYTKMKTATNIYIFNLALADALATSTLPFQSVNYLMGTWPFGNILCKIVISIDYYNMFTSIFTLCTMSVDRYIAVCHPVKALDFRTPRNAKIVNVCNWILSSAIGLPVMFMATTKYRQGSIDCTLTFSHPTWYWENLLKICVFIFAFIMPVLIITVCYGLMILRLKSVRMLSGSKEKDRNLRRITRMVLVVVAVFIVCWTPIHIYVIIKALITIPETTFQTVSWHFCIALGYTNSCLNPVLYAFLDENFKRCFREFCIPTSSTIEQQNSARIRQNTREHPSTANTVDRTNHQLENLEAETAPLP

[6] = biological target: T1, Mu-type opioid receptor; experiment: Binding affinity towards mu-opioid receptor by displacement of [3H]NAL at 100 nM from rat brain homogenates; type: tissue-based
[7] = biological target: T1, Mu-type opioid receptor; experiment: Binding affinity towards mu-opioid receptor by displacement of [3H]NAL at 10 nM from rat brain homogenates; type: tissue-based
[8] = biological target: T2, Kappa-type opioid receptor; experiment: Binding affinity towards kappa-opioid receptor by displacement of [3H]EKC from guinea pig cortical tissue
How it was run: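 Guinea pig cortical washed crude synaptosomal membranes (stored -125 °C) in modified Krebs-HEPES pH 7.4; 1.0 nM [3H]ethylketocyclazocine, 100 nM fentanyl and 100 nM D-Ala2-D-Leu5-enkephalin to block mu/delta sites; 37 °C, 45 min. Nonspecific: 1000 nM unlabeled EKC. GF-C filtration, ice-cold washes, scintillation counting. Ki from at least six concentrations in triplicate, by regression.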

[9] = biological target: Mu-type opioid receptor (Mus musculus) (UniProt P42866); conditions: 0.08 mg/kg

SMILES | AD50 [1] [mg/kg] | Ki [2] [nM] | AD50 [3] [mg/kg] | Ki [4] [nM] | AD50 [5] [mg/kg] | Ki [6] [nM] | Ki [7] [nM] | Ki [8] [nM] | AD50 [9]
C[C@H]1CN(CCCOc2ccccc2)CC[C@@]1(C)c1cccc(O)c1 | 8.4 | 1 | > 1.25 | 61 | > 1.25 |  |  |  | 
Cc1cccc(CCCN2CC[C@@](C)(c3cccc(O)c3)[C@@H](C)C2)c1 | 10 | 2.8 | > 0.32 |  | > 1.25 |  |  |  | 
C[C@H]1CN(CCC(O)c2ccccc2)CC[C@@]1(C)c1cccc(O)c1 (stereo partly drawn) |  | 0.96 |  | 12.5 |  |  |  |  | 
C[C@H]1CN(CCCc2ccccc2)CC[C@@]1(C)c1cccc(O)c1 | 1.1 | 0.69 |  | 15 | 2.4 |  |  |  | 
C[C@H]1CN(CCCc2cccs2)CC[C@@]1(C)c1cccc(O)c1 (stereo in doubt; 41) [listing 1 of 2 here] |  |  | 0.3 |  |  |  |  |  | 
C[C@H]1CN(CCCCc2ccccc2)CC[C@@]1(C)c1cccc(O)c1 | 4.1 | 2 | > 1.25 |  | 0.28 |  |  |  | 
C=CCN1CC[C@@](C)(c2cccc(O)c2)[C@@H](C)C1 |  | 16 | > 10 | 313 | 1.3 |  |  |  | 
C[C@H]1CN(Cc2ccccc2)CC[C@@]1(C)c1cccc(O)c1 | 2.5 |  | 0.45 |  | 0.29 | 89 | 65 |  | 
C[C@H]1CN(CC2CC2)CC[C@@]1(C)c1cccc(O)c1 |  | 21 | 6.1 |  | 1.3 |  |  |  | 
C[C@H]1CN(CCc2cccc(Cl)c2)CC[C@@]1(C)c1cccc(O)c1 | 3.6 | 0.3 | 0.38 |  | 0.44 |  |  |  | 
C[C@H]1CN(CCCc2cccs2)CC[C@@]1(C)c1cccc(O)c1 (stereo in doubt; 42) [listing 1 of 2 here] |  |  | 0.25 |  | 0.03 |  |  |  | 
C[C@H]1CN(CCC(=O)c2ccccc2)CC[C@@]1(C)c1cccc(O)c1 (stereo in doubt; 6) [listing 1 of 2 here] | 3.2 |  | 4.5 |  | 0.14 |  |  |  | 
C[C@H]1CN(CCOc2ccccc2)CC[C@@]1(C)c1cccc(O)c1 | 3 | 1.3 | > 40 | 57 | 0.14 |  |  |  | 
C[C@@H]1CN(CCC(=O)c2ccccc2)CC[C@]1(C)c1cccc(O)c1 |  | 12 |  | 318 |  |  |  |  | 
C[C@H]1CN(CCCCc2cccs2)CC[C@@]1(C)c1cccc(O)c1 | 3.3 |  | 0.43 |  | 0.16 | 69 | 23 |  | 
C[C@H]1CN(CCCc2cccs2)CC[C@@]1(C)c1cccc(O)c1 (stereo in doubt; 42) [listing 2 of 2 here] |  | 0.2 |  | 3.3 |  |  |  |  | 
Cc1cccc(CCN2CC[C@@](C)(c3cccc(O)c3)[C@@H](C)C2)c1 | 5.7 |  | 0.95 |  | 0.27 | 100 | 83 |  | 
C[C@H]1CN(Cc2ccco2)CC[C@@]1(C)c1cccc(O)c1 |  | 5.8 | 1.35 | 71 | 0.71 |  |  |  | 
CC(CCCN1CC[C@@](C)(c2cccc(O)c2)[C@@H](C)C1)c1ccccc1 (stereo partly drawn) | 8.4 |  | 0.91 |  | 0.25 | 100 | 63 |  | 
CCN1CC[C@@](C)(c2cccc(O)c2)[C@@H](C)C1 |  | 52 | > 1.25 | 18 | > 1.25 |  |  |  | 
Cc1ccccc1CCN1CC[C@@](C)(c2cccc(O)c2)[C@@H](C)C1 | 0.5 |  | 0.33 |  | 0.19 | 100 | 90 | 7.5 | 
COc1ccccc1CCCN1CC[C@@](C)(c2cccc(O)c2)[C@@H](C)C1 | 2.2 | 0.95 | > 0.64 |  | 0.18 |  |  |  | 
C[C@H]1CN(CC(O)c2ccccc2)CC[C@@]1(C)c1cccc(O)c1 (stereo partly drawn) | 6.9 |  | 11.8 |  | 2.4 | 97 | 48 |  | 
C[C@H]1CN(C)CC[C@@]1(C)c1cccc(O)c1 | > 10 | 80 |  | 833 | 0.74 |  |  |  | 

SMILES | AD50 [1] [mg/kg] | Ki [2] [nM] | AD50 [3] [mg/kg] | Ki [4] [nM] | AD50 [5] [mg/kg] | Ki [6] [nM] | Ki [7] [nM] | Ki [8] [nM] | AD50 [9]
CCCCCN1CC[C@@](C)(c2cccc(O)c2)[C@@H](C)C1 | 0.69 | 4.3 |  |  | 0.37 |  |  |  | 
C[C@H]1CN(CCc2cccc3ccccc23)CC[C@@]1(C)c1cccc(O)c1 | > 5 |  | 0.51 |  | 0.08 |  | 1.1 |  | 
CCCCCCCN1CC[C@@](C)(c2cccc(O)c2)[C@@H](C)C1 |  | 0.62 |  |  |  |  |  |  | 
C[C@H]1CN(CCc2ccncc2)CC[C@@]1(C)c1cccc(O)c1 | 14 |  | > 1.25 |  | > 1.25 | 99 | 54 |  | 
C[C@H]1CN(CCC(O)c2cccs2)CC[C@@]1(C)c1cccc(O)c1 (stereo partly drawn) | 1.4 | 0.5 | 0.14 | 11.7 | 0.07 |  |  |  | 
C[C@H]1CN(CCC(=O)c2ccccc2)CC[C@@]1(C)c1cccc(O)c1 (stereo in doubt; 8) |  | 3.6 |  | 163 |  |  |  |  | 
C[C@H]1CN(CCCc2cccc(Cl)c2)CC[C@@]1(C)c1cccc(O)c1 | 11 |  | > 1.25 |  | 0.76 | 100 | 89 |  | 
C[C@@H]1CN(CCCc2cccs2)CC[C@]1(C)c1cccc(O)c1 |  | 1.8 |  | 13 |  |  |  |  | 
Cc1ccc(CCN2CC[C@@](C)(c3cccc(O)c3)[C@@H](C)C2)cc1 | 11 |  | > 1.25 |  | > 1.25 | 95 | 52 |  | 
C[C@H]1CN(CCc2ccccc2)CC[C@@]1(C)c1cccc(O)c1 | 1.8 |  | 1.4 |  | 0.16 |  |  |  | 
C[C@H]1CN(CCCc2cccs2)CC[C@@]1(C)c1cccc(O)c1 (stereo in doubt; 41) [listing 2 of 2 here] |  | 0.56 |  | 6.1 |  |  |  |  | 
C[C@H]1CN(CCCc2ccco2)CC[C@@]1(C)c1cccc(O)c1 |  | 1.4 | 0.26 | 14 | 0.08 |  |  |  | 
C[C@H]1CN(CCc2cccc(F)c2)CC[C@@]1(C)c1cccc(O)c1 | 1.4 |  | 0.84 |  | 0.14 |  | 3.2 |  | 
CCCCCCN1CC[C@@](C)(c2cccc(O)c2)[C@@H](C)C1 | 0.7 | 0.29 | 0.11 |  | 0.052 |  |  |  | 
C[C@H]1CN(CCc2ccccc2Cl)CC[C@@]1(C)c1cccc(O)c1 | 3.4 | 3.5 | 0.51 |  | 0.31 |  |  |  | 
C[C@H]1CN(CCC(=O)c2cccs2)CC[C@@]1(C)c1cccc(O)c1 |  | 1.5 |  | 15 |  |  |  |  | 
C[C@H]1CN(CCCc2ccsc2)CC[C@@]1(C)c1cccc(O)c1 |  |  |  | 10 |  |  | 0.26 |  | 
C[C@H]1CN(CCC(=O)c2ccccc2)CC[C@@]1(C)c1cccc(O)c1 (stereo in doubt; 6) [listing 2 of 2 here] |  | 5.4 |  | 208 |  |  |  |  | 
Cc1ccccc1CCCN1CC[C@@](C)(c2cccc(O)c2)[C@@H](C)C1 | 1.4 | 0.62 | 0.09 | 8.9 | 0.05 |  |  |  | 
C[C@H]1CN(CCc2cccs2)CC[C@@]1(C)c1cccc(O)c1 | 3.8 | 5.3 | 0.25 |  | 0.25 |  |  |  | 
C[C@H]1CN(CCc2ccc(Cl)c(Cl)c2)CC[C@@]1(C)c1cccc(O)c1 |  |  |  |  |  | 90 | 50 |  | inactive
C[C@H]1CN(CC(O)Cc2ccccc2)CC[C@@]1(C)c1cccc(O)c1 (stereo partly drawn) | 3.7 |  | 0.85 |  | 0.27 | 100 | 88 |  | 
C[C@H]1CN(Cc2ccoc2)CC[C@@]1(C)c1cccc(O)c1 | 3.8 |  | 0.71 |  | 0.4 | 100 | 82 |  | 
C[C@H]1CN(CC2CCCO2)CC[C@@]1(C)c1cccc(O)c1 (stereo partly drawn) | 3.2 |  | 0.75 |  | 0.6 | 60 | 26 |  | 
